The record followed here is ChEMBL document CHEMBL1125291, “New 8-(trifluoromethyl)-substituted quinolones. The benefits of the 8-fluoro group with reduced phototoxic risk” (1992).

By MIC is commonly meant the lowest concentration that inhibits growth of the organism. Broadly, the MTD is the largest dose that counted as tolerated. A high value points to a wide tolerated range.

≈ marks a conversion by molar mass, not a printed value.

The species named for the first assay is Mus musculus. Description: Days of the first positive reaction in […] mice. In kind it is functional.
Conditions: not given
The gist of the method: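 Phototoxic skin reaction test in depilated female CD-1 mice. A single oral dose (gavage) or subcutaneous dose was given, followed 1 h later by 3 h of UVA exposure (320–400 nm). The regimen was repeated for up to 4 consecutive days, with initial doses of 30, 100 and 300 mg/kg. PTD50 was derived by the probit method. The first day of positive reaction and the no-effect dose were taken from the raw data.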
As to `CCNCC1CCN(c2cc3c(cc2F)c(=O)c(C(=O)O)cn3C2CC2)C1` (stereo not given), the “Day of first positve reaction” value came out at 0.
Same read-out and setting: as for `C[C@@H]1CN(c2cc3c(cc2F)c(=O)c(C(=O)O)cn3C2CC2)CCN1`, the figure is 0.

Another assay is filed under the species Mus musculus. Description: Number of mice which show positive phototoxic reaction in 5 mice. The assay is classed as functional.
Conditions: not given
On to `CCNCC1CCN(c2cc3c(cc2F)c(=O)c(C(=O)O)cn3C2CC2)C1` (stereo not given), for which the “No. of pos rxns” value is 0.
On the same count and under the same terms, for `C[C@@H]1CN(c2cc3c(cc2F)c(=O)c(C(=O)O)cn3C2CC2)CCN1` the value was 1.

The test system of a further assay is Escherichia coli. Description: In vivo efficacy in mouse protection test in Escherichia coli Vogel administered by subcutaneous injection. In kind it is functional. As to conditions: Escherichia coli, sc; read-out: PD50. The gist of the method:
(§1)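 Acute lethal systemic infections in female Charles River CD-1 mice. A single dose was given at challenge, orally by gavage or by subcutaneous injection. PD50 (median protective dose, mg/kg) was determined.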
In the case of `CCNCC1CCN(c2cc3c(cc2F)c(=O)c(C(=O)O)cn3C2CC2)C1` (stereo not given), the ED50 was 2.4 mg/kg.
The same measure, in the same setting: as for `C[C@@H]1CN(c2cc3c(cc2F)c(=O)c(C(=O)O)cn3C2CC2)CCN1`, the figure is 0.4 mg/kg.

The test system of another assay is Escherichia coli. Description: In vivo efficacy in mouse protection test in Escherichia coli Vogel dose administered orally by gavage. In kind it is functional. The conditions noted are these: Escherichia coli, po; read-out: PD50. The gist of the method:
as §1
Consider `CCNCC1CCN(c2cc3c(cc2F)c(=O)c(C(=O)O)cn3C2CC2)C1` (stereo not given), for which the ED50 came to 35 mg/kg.
Regarding `C[C@@H]1CN(c2cc3c(cc2F)c(=O)c(C(=O)O)cn3C2CC2)CCN1`, the ED50 was determined as 1.2 mg/kg.

For a further assay, the system named is Escherichia coli. Description: Minimum inhibitory concentration (MIC) against gram negative bacteria Escherichia coli H-560. In kind it is functional. The conditions noted are these: Escherichia coli; read-out: MIC. The gist of the method: (§2)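 MICs were determined by standard broth microtitration against 11 Gram-positive and Gram-negative organisms, in µg/mL. Values come from duplicate or triplicate experiments and are accurate to ±50%.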
Regarding `CCNCC1CCN(c2cc3c(cc2F)c(=O)c(C(=O)O)cn3C2CC2)C1` (stereo not given), the MIC is 0.05 µg/mL (≈ 0.134 µM).
Turning to `C[C@@H]1CN(c2cc3c(cc2F)c(=O)c(C(=O)O)cn3C2CC2)CCN1`, the MIC was found to be 0.025 µg/mL (≈ 0.0724 µM).

In another assay the test system is Escherichia coli. Description: Minimum inhibitory concentration (MIC) against gram negative bacteria Escherichia coli Vogel. In kind it is functional. As to conditions: Escherichia coli; read-out: MIC. The method, boiled down:
as §2
On to `CCNCC1CCN(c2cc3c(cc2F)c(=O)c(C(=O)O)cn3C2CC2)C1` (stereo not given), for which the MIC was found to be 0.2 µg/mL (≈ 0.536 µM).
The same measure, in the same setting: as for `C[C@@H]1CN(c2cc3c(cc2F)c(=O)c(C(=O)O)cn3C2CC2)CCN1`, the figure is 0.025 µg/mL (≈ 0.0724 µM).

The test system of the next assay is Enterobacter cloacae. Description: Minimum inhibitory concentration (MIC) against gram negative bacteria Enterobacter cloacae MA-2646. The assay is classed as functional.
Conditions: not given
In the case of `CCNCC1CCN(c2cc3c(cc2F)c(=O)c(C(=O)O)cn3C2CC2)C1` (stereo not given), 0.4 µg/mL (≈ 1.07 µM) was the least that counted as inhibitory (MIC).
The compound `C[C@@H]1CN(c2cc3c(cc2F)c(=O)c(C(=O)O)cn3C2CC2)CCN1` displayed an MIC of 0.025 µg/mL (≈ 0.0724 µM).

The next assay deals with Klebsiella pneumoniae. Description: Minimum inhibitory concentration (MIC) against gram negative bacteria Klebsiella pneumoniae MGH-2. In kind it is functional. The conditions noted are these: Klebsiella pneumoniae; read-out: MIC. The method, boiled down: as §2
Consider `CCNCC1CCN(c2cc3c(cc2F)c(=O)c(C(=O)O)cn3C2CC2)C1` (stereo not given), for which the MIC is 0.2 µg/mL (≈ 0.536 µM).
Take `C[C@@H]1CN(c2cc3c(cc2F)c(=O)c(C(=O)O)cn3C2CC2)CCN1`: the MIC is 0.05 µg/mL (≈ 0.145 µM).

The next assay is filed under the species Mus musculus. Description: Dose required to induce phototoxic reaction in 50% of mice by probit method at different dosage forms. In kind it is functional.
Conditions: not given
For the compound `CCNCC1CCN(c2cc3c(cc2F)c(=O)c(C(=O)O)cn3C2CC2)C1` (stereo not given), the PTD50 was more than 100 mg/kg.
The same measure, in the same setting: for `C[C@@H]1CN(c2cc3c(cc2F)c(=O)c(C(=O)O)cn3C2CC2)CCN1` the value was more than 100 mg/kg.

For another assay, the species on record is Mus musculus. Description: Dose which has no effect to induce phototoxic reaction in 50% of mice by probit method. The assay is classed as functional.
Conditions: not given
Regarding `CCNCC1CCN(c2cc3c(cc2F)c(=O)c(C(=O)O)cn3C2CC2)C1` (stereo not given), the No effect dose is 100 mg/kg.
On the same count and under the same terms, as for `C[C@@H]1CN(c2cc3c(cc2F)c(=O)c(C(=O)O)cn3C2CC2)CCN1`, the figure is 100 mg/kg.

The next assay deals with Mus musculus. Description: Maximum tolerance dose was measured for phototoxic skin reaction by po administration. In kind it is functional.
Conditions: not given
Regarding `CCNCC1CCN(c2cc3c(cc2F)c(=O)c(C(=O)O)cn3C2CC2)C1` (stereo not given), the maximal tolerated dose (MTD) is 100 mg/kg.
The same measure, in the same setting: for `C[C@@H]1CN(c2cc3c(cc2F)c(=O)c(C(=O)O)cn3C2CC2)CCN1` the value was 100 mg/kg.

System in another assay: not listed separately
Description: Minimum inhibitory concentration (MIC) against gram negative bacteria Prot. rettgeri M-1771. In kind it is functional, Providencia rettgeri. As to conditions: Providencia rettgeri; read-out: MIC. The gist of the method: as §2
Take `CCNCC1CCN(c2cc3c(cc2F)c(=O)c(C(=O)O)cn3C2CC2)C1` (stereo not given): the MIC was found to be 0.8 µg/mL (≈ 2.14 µM).
Take `C[C@@H]1CN(c2cc3c(cc2F)c(=O)c(C(=O)O)cn3C2CC2)CCN1`: the MIC came out at 0.1 µg/mL (≈ 0.29 µM).

In a further assay the test system is Pseudomonas aeruginosa. Description: Minimum inhibitory concentration (MIC) against gram negative bacteria Pseudomonas aeruginosa UI-18. In kind it is functional. As to conditions: Pseudomonas aeruginosa; read-out: MIC. The method, boiled down:
as §2
In the case of `CCNCC1CCN(c2cc3c(cc2F)c(=O)c(C(=O)O)cn3C2CC2)C1` (stereo not given), the MIC was found to be 1.6 µg/mL (≈ 4.28 µM).
Same read-out and setting: as for `C[C@@H]1CN(c2cc3c(cc2F)c(=O)c(C(=O)O)cn3C2CC2)CCN1`, the figure is 0.4 µg/mL (≈ 1.16 µM).

The subject of another assay is Streptococcus pyogenes. Description: In vivo efficacy (s.c.) against Streptococcus pyogenes C-203 in mouse protection test. The assay is classed as functional. As to conditions: Streptococcus pyogenes, sc; read-out: PD50. The method, boiled down:
as §1
Take `CCNCC1CCN(c2cc3c(cc2F)c(=O)c(C(=O)O)cn3C2CC2)C1` (stereo not given): the ED50 amounted to 4.5 mg/kg.
The same measure, in the same setting: as for `C[C@@H]1CN(c2cc3c(cc2F)c(=O)c(C(=O)O)cn3C2CC2)CCN1`, the figure is 12 mg/kg.

The test system of another assay is Streptococcus pyogenes. Description: In vivo efficacy (orally) against Streptococcus pyogenes C-203 in mouse protection test. In kind it is functional. The conditions noted are these: Streptococcus pyogenes, po; read-out: PD50. The method, boiled down: as §1
For the compound `CCNCC1CCN(c2cc3c(cc2F)c(=O)c(C(=O)O)cn3C2CC2)C1` (stereo not given), the ED50 was 46 mg/kg.
On the same count and under the same terms, as for `C[C@@H]1CN(c2cc3c(cc2F)c(=O)c(C(=O)O)cn3C2CC2)CCN1`, the figure is 39 mg/kg.

The test system of the next assay is Staphylococcus aureus. Description: Minimum inhibitory concentration (MIC) against gram positive bacteria Staphylococcus aureus H-228. In kind it is functional. As to conditions: Staphylococcus aureus; read-out: MIC. The gist of the method: as §2
Regarding `CCNCC1CCN(c2cc3c(cc2F)c(=O)c(C(=O)O)cn3C2CC2)C1` (stereo not given), the MIC stood at 0.4 µg/mL (≈ 1.07 µM).
The same measure, in the same setting: as for `C[C@@H]1CN(c2cc3c(cc2F)c(=O)c(C(=O)O)cn3C2CC2)CCN1`, the figure is 0.4 µg/mL (≈ 1.16 µM).

The next assay concerns Staphylococcus aureus. Description: Minimum inhibitory concentration (MIC) against gram positive bacteria Staphylococcus aureus UC-76. The assay is classed as functional. The conditions noted are these: Staphylococcus aureus; read-out: MIC. The method, boiled down:
as §2
As to `CCNCC1CCN(c2cc3c(cc2F)c(=O)c(C(=O)O)cn3C2CC2)C1` (stereo not given), the MIC is 0.013 µg/mL (≈ 0.0348 µM).
Same read-out and setting: for `C[C@@H]1CN(c2cc3c(cc2F)c(=O)c(C(=O)O)cn3C2CC2)CCN1` the value was 0.1 µg/mL (≈ 0.29 µM).

The next assay concerns Enterococcus faecalis. Description: Minimum inhibitory concentration (MIC) against gram positive bacteria Streptococcus faecalis MGH-2. As to conditions: Enterococcus faecalis; read-out: MIC. The assay is classed as functional. The gist of the method:
as §2
For `CCNCC1CCN(c2cc3c(cc2F)c(=O)c(C(=O)O)cn3C2CC2)C1` (stereo not given), the MIC stood at 0.2 µg/mL (≈ 0.536 µM).
Turning to `C[C@@H]1CN(c2cc3c(cc2F)c(=O)c(C(=O)O)cn3C2CC2)CCN1`, the MIC came out at 0.4 µg/mL (≈ 1.16 µM).

A further assay has as its system Streptococcus pneumoniae. Description: Minimum inhibitory concentration (MIC) against gram positive bacteria Streptococcus pneumoniae SV-1. In kind it is functional. The conditions noted are these: Streptococcus pneumoniae; read-out: MIC. The method, boiled down:
as §2
With `CCNCC1CCN(c2cc3c(cc2F)c(=O)c(C(=O)O)cn3C2CC2)C1` (stereo not given), the MIC was determined as 0.2 µg/mL (≈ 0.536 µM).
As to `C[C@@H]1CN(c2cc3c(cc2F)c(=O)c(C(=O)O)cn3C2CC2)CCN1`, the MIC was found to be 0.2 µg/mL (≈ 0.579 µM).

A further assay relates to Streptococcus pyogenes. Description: Minimum inhibitory concentration (MIC) against gram positive bacteria Streptococcus pyogenes C-203. In kind it is functional. As to conditions: Streptococcus pyogenes; read-out: MIC. The method, boiled down: as §2
Consider `CCNCC1CCN(c2cc3c(cc2F)c(=O)c(C(=O)O)cn3C2CC2)C1` (stereo not given), for which the MIC is 0.05 µg/mL (≈ 0.134 µM).
Regarding `C[C@@H]1CN(c2cc3c(cc2F)c(=O)c(C(=O)O)cn3C2CC2)CCN1`, the MIC came out at 0.2 µg/mL (≈ 0.579 µM).
